Sequences and labels used below:
B1: tRNA (parent)
chain: GUUCCGUUGGCGUAAUGGUAACGCGUCUCCCUCCUAAGGAGAAGACUGCGGGUUCGAGUCCCGUACGGAACG

This sample holds only a part of the variants without activity.

The data set covers variants of B1. As to the kind of experiment: yeast fitness relative to wild type (ratio to wild type); higher = fitter; tRNA-Arg(CCU), competitive growth, 37 C, YPD. An outline of the steps:
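Gene amplicons from the start population and from each of six end populations were read by 100-nucleotide paired-end sequencing. Those end populations came from pooled Saccharomyces cerevisiae strains carrying tRNA-Arg(CCU) gene variants at the native locus, competed in YPD at 37°C for 24 hours. Fitness relative to wild type was worked out from changes in genotype frequencies. Genotypes needed ≥ 100 starting reads, and estimates < 0.5 were set to 0.5.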
A45C U54C C66U: the yeast fitness is 0.606.

Consider A45G A57G G63A, for which the yeast fitness is ≤ 0.5.

A43G A45U U47C G63A: the yeast fitness was ≤ 0.5.

Regarding A45G, the yeast fitness is 0.991.

Consider A45C, for which the yeast fitness amounted to 0.987.

Consider A43U C60G C62G, for which the yeast fitness was ≤ 0.5.

As for A43U C60G C62U, the yeast fitness amounted to 0.839.

On to A45C G48C, for which the yeast fitness was found to be 0.833.

A45C C49A A65U: the yeast fitness was ≤ 0.5.

Turning to A45C C46A C49G, the yeast fitness was found to be 0.722.

Regarding G44A G52C, the yeast fitness is 0.504.

On to G44A G52A, for which the yeast fitness is 0.827.

Regarding A43U G50A, the yeast fitness amounted to 0.796.

Turning to A43U G50C, the yeast fitness was found to be 0.812.

As for A43G G58A, the yeast fitness came out at 0.969.

As to G44A A69C, the yeast fitness was 0.988.

G44C U54A: the yeast fitness was found to be 0.667.

For G44C U54C, the yeast fitness is 0.977.

Consider A43U G52C C62A, for which the yeast fitness was ≤ 0.5.

Turning to A43G G50A G51A C62U, the yeast fitness is ≤ 0.5.

Take G44A C49U: the yeast fitness came out at 1.04.

Consider G44A C49A, for which the yeast fitness was 0.635.

As to G44A C46G G50C U53A, the yeast fitness is ≤ 0.5.

A43U C49U C62U: the yeast fitness stood at 0.79.

For G44C C61U, the yeast fitness was found to be 0.718.

In the case of G44C C61G, the yeast fitness worked out at 0.586.

Take A43U U53A A69C: the yeast fitness was 0.614.

On to A43U C62A, for which the yeast fitness is 0.702.

Take A43U C46U C49U: the yeast fitness is 0.731.

Turning to G44C A45G A70G, the yeast fitness is 0.695.

G44C G52A U59C U64G: the yeast fitness came to 0.553.

With A45C G63C, the yeast fitness came to 0.589.

For the variant A45C C46U G67C, the yeast fitness came out at 0.584.

Regarding A45C C55U G68C, the yeast fitness worked out at 0.626.

Regarding G44C C62G G68A, the yeast fitness is ≤ 0.5.

With G44C C66A, the yeast fitness stood at 0.688.

With G44C C46A, the yeast fitness was 1.01.

As to A43G G52C, the yeast fitness was determined as 0.643.

For the variant G44A G50C, the yeast fitness came out at 0.623.

Regarding G44A G50A, the yeast fitness came out at 0.891.

Take A45C C55U G56A: the yeast fitness worked out at 0.539.

As for G44C G50A G67C, the yeast fitness stood at 0.604.

Regarding A45C U64C, the yeast fitness came to 0.941.

Turning to A43G G51A G58A, the yeast fitness worked out at 0.58.

For the variant A43G C61G C62U, the yeast fitness is ≤ 0.5.

Regarding A43U A45U A57C C66U, the yeast fitness is ≤ 0.5.

As for A43G A65G, the yeast fitness came to 1.08.

Consider A43G A65U, for which the yeast fitness was determined as 0.899.

Turning to A45C G56C U64C, the yeast fitness amounted to 0.555.

Regarding G44A C66U, the yeast fitness was determined as 0.86.

As for A43C U47C, the yeast fitness turned out to be 1.07.

With G44A A57C, the yeast fitness amounted to 0.654.

For G44A C46U, the yeast fitness came to 0.981.

Take A43G C66A: the yeast fitness was determined as 0.791.

Regarding A45C G51C A57G, the yeast fitness was ≤ 0.5.

Turning to G44A G48A, the yeast fitness amounted to 0.96.

Turning to A45C G50A G63C, the yeast fitness stood at 0.578.

Take G44C G68U: the yeast fitness was 0.661.

As to G44C G68C, the yeast fitness turned out to be 0.81.

Turning to G44A G63A G67C, the yeast fitness is ≤ 0.5.

For A43C G63C G67A, the yeast fitness was ≤ 0.5.

For the variant G44C A57U U64A G68C, the yeast fitness is ≤ 0.5.

Take A45C C46U C55U C62U: the yeast fitness is ≤ 0.5.

In the case of A45C A65G, the yeast fitness was 0.993.

Take A45C A65U: the yeast fitness was 0.833.

In the case of A43U C60A C62U, the yeast fitness amounted to 0.65.

Regarding A43G C49A, the yeast fitness turned out to be 0.574.

Turning to A43G C49G, the yeast fitness was determined as 0.732.

For A43U U64G G67A, the yeast fitness is ≤ 0.5.

With G44A C62U, the yeast fitness stood at 0.874.

For the variant G44A C62G, the yeast fitness is 0.668.

With A43C U54A A57G, the yeast fitness is ≤ 0.5.

With A45C G50A C62U A69U, the yeast fitness turned out to be 0.561.

Take A43G C62G: the yeast fitness was found to be 0.752.

Consider A43G C62A, for which the yeast fitness came to 0.72.

For the variant A43G C62U, the yeast fitness came to 0.877.

Consider A43G U64A, for which the yeast fitness was determined as 0.77.

Consider A43G U64C, for which the yeast fitness is 0.923.

In the case of A43U C49G, the yeast fitness came out at 0.727.

For A43U U54A A57C, the yeast fitness worked out at 0.533.

Regarding G44A A45C G51A, the yeast fitness is ≤ 0.5.

As for A43G A45U G48A, the yeast fitness was found to be 0.658.

A45C U53C C66U: the yeast fitness is ≤ 0.5.

Consider A45C U47C, for which the yeast fitness worked out at 0.951.

On to A45C U47A, for which the yeast fitness is 0.934.

For the variant A45C G51C U54C A57G, the yeast fitness is ≤ 0.5.

Consider A45C G56A C62U, for which the yeast fitness is 0.711.

A43U G52A A69U: the yeast fitness is ≤ 0.5.

With G44A A65G, the yeast fitness worked out at 1.

Regarding A43U A65C, the yeast fitness was found to be 0.952.

Regarding A43U A65U, the yeast fitness stood at 0.883.

For the variant A45C U54C, the yeast fitness is 0.69.

As to A43U C49G G63A A69C, the yeast fitness was ≤ 0.5.

G44A G56A: the yeast fitness is 1.05.

For the variant A45C C49U C55U, the yeast fitness worked out at 0.596.

As to A43U G56A, the yeast fitness was found to be 0.96.

Take G44A C55G G63C: the yeast fitness was ≤ 0.5.

As to G44C C46G A57C, the yeast fitness is ≤ 0.5.

On to A43U G67A A69U, for which the yeast fitness is 0.548.

Consider A43G A45C C49G, for which the yeast fitness was 0.532.

Regarding A43G G51A, the yeast fitness amounted to 0.853.

Consider A43C U47A G58C U64C, for which the yeast fitness is ≤ 0.5.

A43G C46U A70G: the yeast fitness stood at 1.04.

As for A43U C61G C62U G68A A69C, the yeast fitness was ≤ 0.5.

In the case of A43G G50A G51A, the yeast fitness is ≤ 0.5.

On to A43G U64G C66U, for which the yeast fitness is 0.544.

On to G44A C60G U64C, for which the yeast fitness was ≤ 0.5.

For the variant A43G G63C G68A, the yeast fitness is ≤ 0.5.

Consider A43G C61A, for which the yeast fitness was found to be 0.616.

For the variant A43C U64C, the yeast fitness was 0.997.

For A43G G52C U53C G63C, the yeast fitness was determined as 0.604.

Regarding G44C C49U, the yeast fitness was determined as 0.783.

Take G44C C49A: the yeast fitness was 0.625.

G44C C49G: the yeast fitness amounted to 0.741.

For A43U A65C A69C, the yeast fitness is ≤ 0.5.

For the variant A43U G48C, the yeast fitness was 0.922.

With A45C G48A C62U, the yeast fitness was 0.606.

As for G44A C55A A69C, the yeast fitness is ≤ 0.5.

For A43U U64G, the yeast fitness amounted to 0.7.

A43G G50C U59C: the yeast fitness was ≤ 0.5.

For G44C G50A, the yeast fitness was found to be 0.861.

Consider G44C A65C, for which the yeast fitness amounted to 0.742.

For the variant G44C A65G, the yeast fitness stood at 1.06.

Consider A43U G63C, for which the yeast fitness turned out to be 0.589.

With A43U A45C, the yeast fitness was 0.837.

As for G44A G68U, the yeast fitness is 0.696.

Regarding G44A G68C, the yeast fitness was determined as 0.764.

Turning to A43G A57U G58A, the yeast fitness was 0.531.

Take A43U G48A C60A: the yeast fitness came to 0.586.

As to G44C G50C A57G A69U, the yeast fitness is ≤ 0.5.

For the variant A43G G51A C55G C60U, the yeast fitness was ≤ 0.5.

Regarding A43U C46U A69U, the yeast fitness is 0.807.

A43G C46U C60G G68U: the yeast fitness stood at 0.567.

For the variant A43C G68A, the yeast fitness was found to be 0.922.

Consider A43U C46A A65C A70U, for which the yeast fitness was ≤ 0.5.

G44A C60U: the yeast fitness stood at 0.798.

Turning to G44A C60A, the yeast fitness is 0.585.

On to A45C C49A U54C, for which the yeast fitness was ≤ 0.5.

Take G44A A45C C49G: the yeast fitness was 0.983.

As for A43U U54A A70G, the yeast fitness was ≤ 0.5.

On to G44A C55A, for which the yeast fitness came to 0.658.

For the variant G44A C55U, the yeast fitness came out at 0.776.

As to A43U C55U C66U, the yeast fitness worked out at 0.619.

On to A43G C49U A57C A65U, for which the yeast fitness was ≤ 0.5.

G44A C60U G67C: the yeast fitness is 0.545.

G44C C46A A69U: the yeast fitness is 0.726.

G44A U54A A70U: the yeast fitness was 0.549.

As to G44C G50C G52A U54G C61G, the yeast fitness was ≤ 0.5.

Regarding A43G U53A U54C, the yeast fitness was ≤ 0.5.

Consider G44C G52A C62G A69G, for which the yeast fitness was ≤ 0.5.

Turning to A45C C46G G56C, the yeast fitness came out at 0.563.

Take A43G G48A: the yeast fitness amounted to 0.933.

Regarding A45C G58C A69C, the yeast fitness was 0.651.

As for G44A G52A C61A, the yeast fitness was found to be 0.565.

G44A U54C C61U A69C: the yeast fitness was determined as 0.627.

G44A U64C: the yeast fitness was 0.935.

As to A45C G50A, the yeast fitness was 0.969.

In the case of G44C C46A G56C, the yeast fitness came to 0.543.

Consider A43G G48C C66G, for which the yeast fitness was ≤ 0.5.

Take A45C G50A C60G A65G: the yeast fitness is ≤ 0.5.

Consider A43G A45G, for which the yeast fitness amounted to 0.745.

Take A43G A45C: the yeast fitness came to 0.901.

In the case of A43G A45U, the yeast fitness amounted to 1.01.

Take A43G G68C: the yeast fitness turned out to be 0.712.

Turning to G44C G63A, the yeast fitness is 0.83.

On to G44A C61U, for which the yeast fitness amounted to 1.04.

Regarding G44C U47C, the yeast fitness was 0.822.
